Laboratory results reported in PMC4387373 (Infectious Disease Reports, 2015).
Where two headings read alike, the source gives them in different places.

Legend:
[1] = Clinical course of the patient: hemodynamics, functional class, tolerability; type: in vivo, human
[2] = cited from earlier work
[3] = cited from earlier work; remark: listed apart in the source
[4] = type: in vivo, human; conditions: for concentration at 2 h / concentration at 4 h / concentration at 6 h / concentration at 8 h: human, plasma, oral; for Cthrough (through concentration): patient on sildenafil 40 mg tid, bosentan 125 mg bid, ritonavir-boosted PI
[5] = cited from earlier work; remark: listed apart in the source
[6] = Plasma concentrations of protease inhibitors; type: in vivo, human; conditions: for concentration at 2 h / concentration at 4 h / concentration at 6 h / concentration at 8 h: human, plasma, oral; for Plasma concentration, t0: t0, 8 a.m., before intake of antiretroviral dose, fosamprenavir 700 mg bid
Method in brief: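 Heparinized venous blood was drawn before the morning antiretroviral dose (T0) and at 2, 4, 6 and 8 h after it. Plasma was separated by centrifugation and stored at −80 °C. PI levels were measured by a validated HPLC method.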

[7] = system: phosphodiesterase; conditions: same phosphodiesterase specificity as sildenafil; cited from earlier work
[8] = coadministered with lopinavir/ritonavir

## CCCc1nn(C)c2c(=O)[nH]c(-c3cc(S(=O)(=O)N4CCN(C)CC4)ccc3OCC)nc12 [sildenafil]
[1]; May 2012, worsening exertional dyspnea on sildenafil 20 mg tid
  Mean PAP: 47 mmHg
[1]; October 2012, after sildenafil increased to 40 mg tid, bosentan 125 mg bid
  Mean PAP: 40 mmHg
[1]; October 2012, sildenafil 40 mg tid, bosentan 125 mg bid
  6-minute walking test: 479 m
[1]; after introduction of sildenafil 20 mg tid
  NYHA stage change: from NYHA stage III to NYHA stage II
[1]; after sildenafil 20 mg tid was added to bosentan, previously 63 mmHg
  Mean PAP: 43 mmHg
[1]; during follow-up
  Eye fundus examination versus baseline: no significant changes
[1]; measured regularly during the investigation
  Influence on systemic blood pressure: no significant influence
[1]; patient with raised sildenafil levels, headache, flushing, dyspepsia, priapism
  Adverse reactions during follow-up: did not report any adverse reactions
[2]
  Plasma concentration at which maximal reductions in PAP and PVR were obtained: ~100 ng/mL
[3]; healthy adults, 20 mg tid, oral
  tmax: approximately 1 hour
[3]; healthy adults, sildenafil 20 mg tid
  Cmax: about 145 ng/mL
[4]; coadministration of sildenafil and ritonavir-boosted PI
  Plasma concentration versus the therapeutic range: above the therapeutic range
[4]
  concentration at 2 h: 925 ng/mL
  concentration at 4 h: 566 ng/mL
  concentration at 6 h: 1730 ng/mL
  concentration at 8 h: 900 ng/mL
  Cthrough (through concentration): 276.94 ng/mL
[5]; with ritonavir 500 mg twice daily
  Increase of AUC: 11 fold

## COc1ccccc1Oc1c(NS(=O)(=O)c2ccc(C(C)(C)C)cc2)nc(-c2ncccn2)nc1OCCO [bosentan]
[4]
  concentration at 2 h: 3370 ng/mL
  concentration at 4 h: 1750 ng/mL
  concentration at 6 h: 1310 ng/mL
  concentration at 8 h: 1230 ng/mL
  Cthrough (through concentration): 1546.53 ng/mL
[5]; by steady-state sildenafil, healthy volunteers
  Increase of Cmax: 42%
[5]; [8]
  Increase in AUC at steady state: 422%
  Increase in Cmax at steady state: 512%

## CC(C)CN(C[C@@H](O)[C@H](Cc1ccccc1)NC(=O)O[C@H]1CCOC1)S(=O)(=O)c1ccc(N)cc1 [amprenavir]
[6]
  concentration at 2 h: 1680 ng/mL
  concentration at 4 h: 3960 ng/mL
  concentration at 6 h: 2170 ng/mL
  concentration at 8 h: 1890 ng/mL
[6]; patient on fosamprenavir 700 mg bid, ritonavir 100 mg bid
  Cthrough: 1495 ng/mL
[6]; patient, therapeutic ranges from ref 16
  Plasma levels versus therapeutic ranges: within therapeutic ranges
[6]; ritonavir 100 mg bid
  Plasma concentration, t0: 1495 ng/mL

## CC(C)c1nc(CN(C)C(=O)N[C@H](C(=O)N[C@@H](Cc2ccccc2)C[C@H](O)[C@H](Cc2ccccc2)NC(=O)OCc2cncs2)C(C)C)cs1 [ritonavir]
[6]
  concentration at 2 h: < 50 ng/mL
  concentration at 4 h: < 50 ng/mL
  concentration at 6 h: < 50 ng/mL
  concentration at 8 h: < 50 ng/mL
[6]; ritonavir 100 mg bid, bosentan coadministered
  Plasma levels in all of the samples: undetectable
[6]; ritonavir 100 mg bid
  Plasma concentration, t0: <50 ng/mL

## CCCc1nn(C)c2c(=O)[nH]c(-c3cc(S(=O)(=O)N4CCNCC4)ccc3OCC)nc12 [N-desmethylsildenafil]
[3]; metabolite relative to sildenafil
  Plasma levels as % of the parent drug: 40-50%
[4]; during the study, patient on ritonavir-boosted PI
  Plasma concentrations as % of the parent drug: 40-50%
[4]; t2, 10 a.m., 2 hours after intake of sildenafil and bosentan
  Plasma concentration, t2: 58.33 ng/mL
[4]; t4, noon, 4 hours after intake of sildenafil and bosentan
  Plasma concentration, t4: 61.85 ng/mL
[4]; t6, 2 p.m., 6 hours after intake of sildenafil and bosentan
  Plasma concentration, t6: 140.95 ng/mL
[4]; t8, 4 p.m., 8 hours after intake of sildenafil and bosentan
  Plasma concentration, t8: 121.35 ng/mL
[7]
  Potency relative to sildenafil: about half the potency
